Source: PubChem
Shown are actives, neighbours in structure and some others; about 5.2% of the full set was active somewhere.
EBNA-1 inh = blocks EBNA-1 binding to DNA; inhibition, % at 14.8 µM; hit rate 0.34% among 300,000; EBNA-1 DNA binding, fluorescence polarization; in the data active = inhibition above about 28%
HCV core dimer = HCV core protein dimerization inhibition; TR-FRET GST/Flag-core106 dimerization, 1536-well; inhibition, % at 5 µM; hit rate 0.33% among 300,000; AID 1899;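 active = inhibition above the mean of all tested compounds plus 3 SD, set per screening campaign, cut at about 45% in these data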
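assay system = GST-tagged and Flag-tagged HCV core protein residues 1-106 | controls = unlabelled core106 and no-GST-core106 wells | incubation = compound-protein-antibody incubation 4 h at 22.5 °C | probe or stimulus = Eu donor and XL665 acceptor anti-tag antibodies | read-out = % inhibition based on acceptor/donor emission ratio | signal = TR-FRET 671 and 617 nm emission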
ALR inh = inhibitors of human sulfhydryl oxidase ALR | P55789 | purified ALR, DTT oxidation, H2O2 HRP-luminol luminescence | inhibition, % (concentration not given with the values) | hit rate 3.8% among 290,000 | AID 485317;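 active = mean replicate inhibition above about 79%, with every replicate also reaching it, limit read from the data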
Target sequence (P55789 whole entry, looked up): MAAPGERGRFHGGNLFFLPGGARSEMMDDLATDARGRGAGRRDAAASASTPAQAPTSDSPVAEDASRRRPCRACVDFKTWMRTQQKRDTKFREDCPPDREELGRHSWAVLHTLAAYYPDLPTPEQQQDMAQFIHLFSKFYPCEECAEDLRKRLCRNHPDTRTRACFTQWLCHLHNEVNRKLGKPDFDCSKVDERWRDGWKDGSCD
ZTA counter = counter-screen for EBNA-1 inhibitors: inhibitors of Epstein-Barr virus ZTA. hit rate 0.15% among 320,000. P03206. ZTA-DNA binding, fluorescence polarization. AID 2234. inhibition, % at 11 µM; in the data active = inhibition above about 33%
Target sequence (P03206 whole entry, looked up): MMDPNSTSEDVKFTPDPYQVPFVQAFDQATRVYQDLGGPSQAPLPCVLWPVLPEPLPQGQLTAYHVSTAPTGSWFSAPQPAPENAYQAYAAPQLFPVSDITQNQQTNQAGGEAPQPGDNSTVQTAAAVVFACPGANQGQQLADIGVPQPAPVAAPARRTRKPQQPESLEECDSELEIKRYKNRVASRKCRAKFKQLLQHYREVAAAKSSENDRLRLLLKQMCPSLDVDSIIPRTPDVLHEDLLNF
PfM18AAP inh = blocks P. falciparum M18 aspartyl aminopeptidase. recombinant PfM18AAP, H-Glu-NHMec fluorogenic cleavage. inhibition, % at 7.35 µM. hit rate 1.2% among 290,000. AID 1822;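 active = inhibition above the campaign mean inhibition over all tested compounds plus 3 SD, cut at about 28% in these data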
HCV NS3 hel inh = blocks Hepatitis C virus NS3 helicase unwinding | NS3 helicase DNA unwinding, Cy5 molecular beacon fluorescence | inhibition, % at 10.9 µM | hit rate 0.56% among 290,000 | AID 1800;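 active = inhibition above the mean of all tested compounds plus 3 SD, set per campaign, cut at about 35% in these data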
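Compound dosing – single dose, 10.9 µM nominal final, DMSO 0.8% final · System – NS3 helicase fragment of HCV · Buffer or medium – MOPS pH 6.5, MgCl2, DTT, Tween20, BSA · Signal – Cy5 beacon fluorescence read at start and 1 h · Also added – annealed dual-labelled DNA beacon duplex, ATP-started · Schedule – 1 h at 25 °C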
Of the large screens only hits and unclear results are named; the others gave an inactive call.

COc1ccc(C(=O)NCC(c2cccnc2)N2CCN(c3ccc(F)cc3)CC2)cc1OC (stereo not given)	ALR inh 85.5
Nc1nc(-c2ccc3ccccc3c2)c(C2(O)C(=O)Nc3c(Br)cc(F)cc32)s1 (stereo not given)	none
CC(C)CNC(=S)N(CCO)Cc1cc2cc3c(cc2[nH]c1=O)OCO3	none
Cc1ccc(CNC(=O)CS(=O)Cc2nc(-c3cccs3)oc2C)cc1 (stereo not given)	ALR inh 99.4
CCN1CCN(C(=O)C(C)Oc2ccc(S(=O)(=O)N3CCCC3)cc2C(N)=O)CC1 (stereo not given)	none (no result: EBNA-1 inh, HCV core dimer, PfM18AAP inh, HCV NS3 hel inh)
CCCOc1ccc([N+](=O)[O-])c(N)c1	none
COc1ccccc1NC(=O)C1CCCN(S(=O)(=O)c2ccccc2)C1 (stereo not given)	none
Cc1ccc(-c2nc(CS(=O)CC(=O)NCc3ccc(F)cc3)c(C)o2)cc1 (stereo not given)	ALR inh 98.8
Cc1nc(C)n(CCNC(=O)c2ccco2)n1	none (no result: EBNA-1 inh, HCV core dimer, ZTA counter)
O=C(O)CCc1nnc(SCC(=O)Nc2cccc(C(F)(F)F)c2)[nH]c1=O	ALR inh 99.1
CC1=C(C(=O)Nc2cccc(F)c2)C(c2ccsc2)C2=C(CC(C)(C)CC2=O)N1 (stereo not given)	none
S=C(NCCc1ccccn1)Nc1cccc(Cl)c1	ALR inh 97
Cc1ccc(-c2nc(CS(=O)CC(=O)NCc3ccccn3)c(C)o2)cc1 (stereo not given)	ALR inh 99.6
O=C(CSc1nc2ccccc2s1)NCc1cc([N+](=O)[O-])ccc1O	ALR inh 99 (no result: PfM18AAP inh, HCV NS3 hel inh)
CC(Sc1nnc(-c2cccs2)n1N)C(=O)NCC1CCCO1 (stereo not given)	none (no result: PfM18AAP inh, HCV NS3 hel inh)
CSc1ccc(C2Nc3ccccc3-c3cc(C)nn32)cc1 (stereo not given)	none
O=C(NS(=O)(=O)Oc1ccc(F)c(Cl)c1)OC[C@@H]1CCCN2CCCCC12 (stereo not given in full)	none
O=C(N/N=C/C(Br)=C/c1ccccc1)c1n[nH]c2c1CCC2	HCV core dimer 69
S=C(NCC1CCCO1)N1CCN(c2ccccc2)CC1 (stereo not given)	ALR inh 98
COc1ccc(Cl)cc1NC(=O)CSc1sc2c(O)cc(=O)[nH]c2c1C#N	ALR inh 98.6
COc1ccccc1CNC(=O)c1cc(S(=O)(=O)N2CCCCC2)c[nH]1	none
CC(=O)Nc1ccc(Cl)c(-c2nc3ncccc3o2)c1	none
COc1n[nH]c(C(=O)NCc2ccccc2)c1[N+](=O)[O-]	none
COc1ccc(-c2[nH]ncc2CN2CCC(C(=O)N3CCOCC3)CC2)c(F)c1	none
COCCCN1C(=O)C(=O)/C(=C(/O)c2ccc3c(c2)OCCO3)C1c1ccc(C(=O)OC)cc1 (stereo not given)	ALR inh 84.6
COc1cccc(-c2c(C(=O)N/N=C(\C)c3ccco3)nnn2-c2nonc2N)c1	none
CC(C)(C)NC(=O)c1ccc(NC(=O)CSc2ccccc2)cc1	none
CCn1c(SCC(=O)Nc2sc3c(c2C#N)CCCC3)nnc1-c1ccco1	none
CN(/N=C/c1ccc(-c2ccc([N+](=O)[O-])cc2)o1)c1ccccc1	HCV core dimer 55
CC1CN(S(=O)(=O)c2cccc(C(=O)Nc3ccc(S(=O)(=O)Nc4ncccn4)cc3)c2)CC(C)O1 (stereo not given)	none (no result: EBNA-1 inh, HCV core dimer, ALR inh, ZTA counter)
CCOC(=O)N1CCC(N2C(=O)c3ccccc3C2Nc2ccc(C)cc2)CC1 (stereo not given)	ALR inh 99
O=C1CC(N2CCN(Cc3ccc4c(c3)OCO4)CC2)C(=O)N1CCc1ccccc1 (stereo not given)	none
CN1CCc2nc(SCC(=O)Nc3ccc(F)cc3)c(C#N)cc2C1	ALR inh 99
COc1ccc(/C=N\N=C2/SC(CC(=O)O)C(=O)N2c2ccc(O)cc2)cc1OC (stereo not given)	none
O=C(N/N=C/c1ccco1)c1cccc(N2Cc3ccccc3C2)c1	HCV core dimer 63
Cc1ccc(C)n1-c1ccc(N(C)C)cc1	EBNA-1 inh 109, ZTA counter 180 (no result: ALR inh)
Cc1ccc(Cl)cc1NC(=O)CCN1C(=O)C2C3CCC(C3)C2C1=O (stereo not given)	none
COc1ccc2nc(NC(=O)CSc3n[nH]c(N)n3)sc2c1	ALR inh 90 (no result: PfM18AAP inh, HCV NS3 hel inh)
Cc1cccc(NC(=S)NNC(=O)CCn2nc(C)c([N+](=O)[O-])c2C)c1	none
Cc1ccc(NC2CCCN(C(=O)CN3C(=O)c4ccccc4C3=O)C2)cc1C (stereo not given)	ALR inh 93
CN(C)c1cccc(C(=O)NC2CCCCCC2)c1	ALR inh 94.2
